What was measured:
A549 [1] = test: Upregulation of RRAD gene expression in human A549 cells at 26 nM after 12 hrs by microarray analysis relative to control; type: functional
In short: (§1)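 4 ×10^5 A549 cells seeded per 60 mm dish and treated 12 h with conjugate (21, 26, 34 or 100 nM) in medium; control medium contained 0.1% DMSO, with conjugates added as 0.1% DMSO solutions. Whole human genome (~25 000 genes) expression profiled by microarray against the DMSO control. A549 culture: RPMI-1640 with 10% heat-inactivated FBS, penicillin/streptomycin, 37 °C, 5% CO2.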

A549 [2] = test: Downregulation of XP_375606.2 gene expression in human A549 cells at 26 nM after 12 hrs by microarray analysis relative to control; type: functional
In short: (§2)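 A549 cells (RPMI-1640, 10% heat-inactivated FBS, penicillin/streptomycin, 37 °C, 5% CO2) seeded at 4 × 10^5 per 60 mm dish. Exposed 12 h to conjugate at 21, 26, 34 or 100 nM in medium with 0.1% DMSO, against 0.1% DMSO control. Whole-genome (~25 000 genes) expression profiled by microarray.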

A549 [3] = test: Downregulation of SLC4A4 gene expression in human A549 cells at 26 nM after 12 hrs by microarray analysis relative to control; type: functional; in short: as §2
A549 [4] = test: Upregulation of MDM2 gene expression in human A549 cells at 26 nM after 12 hrs by microarray analysis relative to control; type: functional; in short: as §1
A549 [5] = test: Downregulation of EPM2A gene expression in human A549 cells at 26 nM after 12 hrs by microarray analysis relative to control; type: functional
In short: (§3)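 A549 cells, 4 × 10^5 per 60 mm dish, were exposed to conjugate for 12 h in medium with 0.1% DMSO; vehicle control was 0.1% DMSO. Whole human genome (~25 000 genes) expression was profiled by microarray and expression compared with the control.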

Mus musculus [6] = test: Toxicity in BALB/c nu/nu mouse at 1.6 mg/kg, iv administered as liposomal conjugate for 14 days; type: organism-based; set-up: dose 1.6 mg/kg, route intravenous; settings: in vivo, 336 h
In short: (§4)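 Pre-test in male BALB/c-nu/nu mice without xenografts. Naked conjugate was dissolved in 100% DMSO and given ip at 0.50 mg/kg (12.5 μg/mouse). Liposomal conjugate (0.33 mg/mL in 17 mM lipid, hydrated with water and sonicated) was given iv at 1.6 mg/kg (41 μg/mouse), 125 μL single dose.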

A549 [7] = test: Upregulation of SPESP1 gene expression in human A549 cells at 26 nM after 12 hrs by microarray analysis relative to control; type: functional; in short: as §1
A549 [8] = test: Downregulation of DPYD gene expression in human A549 cells at 26 nM after 12 hrs by microarray analysis relative to control; type: functional; in short: as §3
A549 [9] = test: Downregulation of NP_940865.1 gene expression in human A549 cells at 26 nM after 12 hrs by microarray analysis relative to control; type: functional; in short: as §2
Mus musculus [10] = test: Toxicity in BALB/c nu/nu mouse at 0.50 mg/kg, ip for 14 days; type: organism-based; set-up: dose 0.5 mg/kg, route intraperitoneal; settings: in vivo, 0.5 mg/kg, 336 h; in short: as §4
A549 [11] = test: Upregulation of CDKN1A gene expression in human A549 cells at 26 nM after 12 hrs by microarray analysis relative to control; type: functional; in short: as §1
A549 [12] = test: Downregulation of ACTG gene expression in human A549 cells at 26 nM after 12 hrs by microarray analysis relative to control; type: functional; in short: as §3
A549 [13] = test: Downregulation of NBEA gene expression in human A549 cells at 26 nM after 12 hrs by microarray analysis relative to control; type: functional; in short: as §3
A549 [14] = test: Downregulation of CTTNBP2 gene expression in human A549 cells at 26 nM after 12 hrs by microarray analysis relative to control; type: functional; in short: as §3
A549 [15] = test: Upregulation of HES2 gene expression in human A549 cells at 26 nM after 12 hrs by microarray analysis relative to control; type: functional; in short: as §1
A549 [16] = test: Upregulation of BTG2 gene expression in human A549 cells at 26 nM after 12 hrs by microarray analysis relative to control; type: functional; in short: as §1
A549 [17] = test: Downregulation of Q8N570 gene expression in human A549 cells at 26 nM after 12 hrs by microarray analysis relative to control; type: functional; in short: as §2
A549 [18] = test: Downregulation of Q5WOV6 gene expression in human A549 cells at 26 nM after 12 hrs by microarray analysis relative to control; type: functional; in short: as §2
A549 [19] = test: Upregulation of GADD45A gene expression in human A549 cells at 26 nM after 12 hrs by microarray analysis relative to control; type: functional; in short: as §1
A549 [20] = test: Downregulation of Q8NBA2 gene expression in human A549 cells at 34 nM after 12 hrs by microarray analysis relative to control; type: functional; in short: as §2
A549 [21] = test: Downregulation of ACTG gene expression in human A549 cells at 34 nM after 12 hrs by microarray analysis relative to control; type: functional; in short: as §3
A549 [22] = test: Upregulation of NP_997213.1 gene expression in human A549 cells at 34 nM after 12 hrs by microarray analysis relative to control; type: functional; in short: as §1
A549 [23] = test: Downregulation of PTPRK gene expression in human A549 cells at 34 nM after 12 hrs by microarray analysis relative to control; type: functional; in short: as §2
A549 [24] = test: Downregulation of ZNF407 gene expression in human A549 cells at 34 nM after 12 hrs by microarray analysis relative to control; type: functional; in short: as §2
A549 [25] = test: Downregulation of SIPA1L1 gene expression in human A549 cells at 34 nM after 12 hrs by microarray analysis relative to control; type: functional; in short: as §2
A549 [26] = test: Upregulation of HES2 gene expression in human A549 cells at 34 nM after 12 hrs by microarray analysis relative to control; type: functional; in short: as §1
A549 [27] = test: Downregulation of ZNF291 gene expression in human A549 cells at 34 nM after 12 hrs by microarray analysis relative to control; type: functional; in short: as §2
A549 [28] = test: Downregulation of SMYD3 gene expression in human A549 cells at 34 nM after 12 hrs by microarray analysis relative to control; type: functional; in short: as §2
A549 [29] = test: Upregulation of BBC3 gene expression in human A549 cells at 34 nM after 12 hrs by microarray analysis relative to control; type: functional; in short: as §2
A549 [30] = test: Downregulation of Q9P223 gene expression in human A549 cells at 34 nM after 12 hrs by microarray analysis relative to control; type: functional; in short: as §2
A549 [31] = test: Upregulation of CDKN1A gene expression in human A549 cells at 34 nM after 12 hrs by microarray analysis relative to control; type: functional; in short: as §1
A549 [32] = test: Downregulation of OR1C1 gene expression in human A549 cells at 34 nM after 12 hrs by microarray analysis relative to control; type: functional; in short: as §2
A549 [33] = test: Upregulation of KRTHA4 gene expression in human A549 cells at 34 nM after 12 hrs by microarray analysis relative to control; type: functional; in short: as §1
A549 [34] = test: Downregulation of Q8N570 gene expression in human A549 cells at 34 nM after 12 hrs by microarray analysis relative to control; type: functional; in short: as §2
A549 [35] = test: Upregulation of BTG2 gene expression in human A549 cells at 34 nM after 12 hrs by microarray analysis relative to control; type: functional; in short: as §1
A549 [36] = test: Downregulation of NBEA gene expression in human A549 cells at 34 nM after 12 hrs by microarray analysis relative to control; type: functional; in short: as §3

**Q.** What does the source list for `CC(=O)Nc1cn(C)c(C(=O)Nc2cc(C(=O)Nc3cc(C(=O)NCCC(=O)Nc4cc(C(=O)NCCCC(=O)Nc5cc(C(=O)NCCC(=O)Nc6cn(C)c(C(=O)Nc7ccc8[nH]c(C(=O)N9CC(CCl)c%10c9cc(O)c9ccccc%109)cc8c7)n6)n(C)c5)n(C)c4)n(C)c3)n(C)c2)n1` (racemic)?
**A.** fold change (FC) (A549 [1]): 6; fold change (FC) (A549 [2]): 0.35; fold change (FC) (A549 [3]): 0.273; fold change (FC) (A549 [4]): 8.1; fold change (FC) (A549 [5]): 0.353; Activity (Mus musculus [6]): Non-toxic; fold change (FC) (A549 [7]): 11; fold change (FC) (A549 [8]): 0.115; fold change (FC) (A549 [9]): 0.322; Activity (Mus musculus [10]): Non-toxic; fold change (FC) (A549 [11]): 8.2; fold change (FC) (A549 [12]): 0.311; fold change (FC) (A549 [13]): 0.339; fold change (FC) (A549 [14]): 0.36; fold change (FC) (A549 [15]): 9.4; fold change (FC) (A549 [16]): 10.1; fold change (FC) (A549 [17]): 0.283; fold change (FC) (A549 [18]): 0.324; fold change (FC) (A549 [19]): 7

**Q.** Which results are given for `CC(=O)Nc1cn(C)c(C(=O)Nc2cn(C)c(C(=O)Nc3cc(C(=O)NCCC(=O)Nc4cc(C(=O)NCCCC(=O)Nc5cn(C)c(C(=O)NCCC(=O)Nc6cn(C)c(C(=O)Nc7ccc8[nH]c(C(=O)N9CC(CCl)c%10c9cc(O)c9ccccc%109)cc8c7)n6)n5)n(C)c4)n(C)c3)n2)n1` (racemic)?
**A.** fold change (FC) (A549 [20]): 0.276; fold change (FC) (A549 [21]): 0.307; fold change (FC) (A549 [22]): 6; fold change (FC) (A549 [23]): 0.189; fold change (FC) (A549 [24]): 0.241; fold change (FC) (A549 [25]): 0.309; fold change (FC) (A549 [26]): 8.2; fold change (FC) (A549 [27]): 0.311; fold change (FC) (A549 [28]): 0.291; fold change (FC) (A549 [29]): 8.5; fold change (FC) (A549 [30]): 0.258; fold change (FC) (A549 [31]): 7.8; fold change (FC) (A549 [32]): 0.324; fold change (FC) (A549 [33]): 6.1; fold change (FC) (A549 [34]): 0.186; fold change (FC) (A549 [35]): 9.7; fold change (FC) (A549 [36]): 0.152

Reference: ChEMBL document CHEMBL2169747, “Synthesis and biological properties of highly sequence-specific-alkylating N-methylpyrrole-N-methylimidazole polyamide conjugates” (J Med Chem, 2012)
